Legend:
[1] = system: SK-MEL-28; experiment: Antiproliferative activity against human SK-MEL-28 cells by SRB assay; type: functional
In short: (§1)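 Tested in the NCI in vitro human tumor cell line screen, run by the National Cancer Institute. Each compound was given at five concentrations (100, 10, 1.0, 0.1 and 0.01 μM). GI50 is the drug concentration that reduces growth of treated cells to half that of control cells during drug incubation, judged from the SRB signal.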

[2] = system: RPMI-8226; experiment: Antiproliferative activity against human RPMI8226 cells by SRB assay; type: functional; in short: as §1
[3] = system: MCF7; experiment: Antiproliferative activity against human MCF7 cells by SRB assay; type: functional; in short: as §1
[4] = system: NCI-H226; experiment: Cytotoxicity against human NCI-H226 cells; type: cell-based
[5] = system: A498; experiment: Antiproliferative activity against human A498 cells by SRB assay; type: functional; in short: as §1
[6] = system: UO-31; experiment: Antiproliferative activity against human UO31 cells by SRB assay; type: functional
In short: (§2)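 Cell growth was tested in the NIH in vitro disease-oriented human tumor cell line screen, which NCI ran for these compounds. Compounds were tested at five concentrations (100, 10, 1.0, 0.1 and 0.01 μM), and growth was read by SRB signal. GI50 is the drug concentration that reduces growth of treated cells to half that of control cells during drug incubation.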

[7] = system: UACC-257; experiment: Antiproliferative activity against human UACC257 cells by SRB assay; type: functional; in short: as §2
[8] = system: SK-MEL-5; experiment: Antiproliferative activity against human SK-MEL-5 cells by SRB assay; type: functional; in short: as §1
[9] = system: Malme-3M; experiment: Cytotoxicity against human MALME-3M cells; type: cell-based
In short: (§3)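 Tested in the NCI in vitro disease-oriented human tumour cell line screen, with screening performed by NCI. Growth was read by SRB signal over the drug incubation period at five concentrations: 100, 10, 1.0, 0.1 and 0.01 μM. GI50 is the concentration that reduces growth of treated cells to half that of control cells.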

[10] = system: HOP-62; experiment: Antiproliferative activity against human HOP62 cells by SRB assay; type: functional; in short: as §1
[11] = system: TK-10; experiment: Cytotoxicity against human TK10 cells; type: cell-based
In short: (§4)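 Screened by NCI in its in vitro disease-oriented human tumour cell line panel. Compounds tested at five concentrations (100, 10, 1.0, 0.1 and 0.01 μM). Growth read by sulforhodamine B (SRB) signal. GI50 is the concentration reducing growth of treated cells to half that of control cells during the drug incubation.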

[12] = system: SN12C; experiment: Antiproliferative activity against human SN12C cells by SRB assay; type: functional; in short: as §1
[13] = system: OVCAR-3; experiment: Antiproliferative activity against human OVCAR3 cells by SRB assay; type: functional; in short: as §1
[14] = system: SK-OV-3; experiment: Cytotoxicity against human SKOV3 cells; type: cell-based
[15] = system: K562; experiment: Antiproliferative activity against human K562 cells by SRB assay; type: functional; in short: as §1
[16] = system: HCT-15; experiment: Antiproliferative activity against human HCT15 cells by SRB assay; type: functional; in short: as §1
[17] = system: EKVX; experiment: Antiproliferative activity against human EKVX cells by SRB assay; type: functional; in short: as §1
[18] = system: HOP-92; experiment: Cytotoxicity against human HOP92 cells; type: cell-based
[19] = system: LOX IMVI; experiment: Antiproliferative activity against human LOXIMVI cells by SRB assay; type: functional; in short: as §1
[20] = system: HOP-62; experiment: Cytotoxicity against human HOP62 cells; type: cell-based; in short: as §3
[21] = system: HCT-15; experiment: Cytotoxicity against human HCT15 cells; type: cell-based; in short: as §3
[22] = system: 786-0; experiment: Cytotoxicity against human 786-0 cells; type: cell-based
[23] = system: SR; experiment: Cytotoxicity against human SR cells; type: cell-based; in short: as §4
[24] = system: BT-549; experiment: Antiproliferative activity against human BT549 cells by SRB assay; type: functional; in short: as §1
[25] = system: SNB-19; experiment: Cytotoxicity against human SNB19 cells; type: cell-based; in short: as §4
[26] = system: ACHN; experiment: Cytotoxicity against human ACHN cells; type: cell-based
[27] = system: NCI-H522; experiment: Antiproliferative activity against human NCI-H522 cells by SRB assay; type: functional; in short: as §1
[28] = system: SF-295; experiment: Antiproliferative activity against human SF295 cells by SRB assay; type: functional; in short: as §1
[29] = system: KM12; experiment: Cytotoxicity against human KM12 cells; type: cell-based
[30] = system: HL-60(TB); experiment: Antiproliferative activity against human HL-60(TB) cells by SRB assay; type: functional; in short: as §3
[31] = system: U-251; experiment: Antiproliferative activity against human U251 cells by SRB assay; type: functional; in short: as §2
[32] = system: Malme-3M; experiment: Antiproliferative activity against human MALME-3M cells by SRB assay; type: functional; in short: as §1
[33] = system: SK-MEL-5; experiment: Cytotoxicity against human SK-MEL-5 cells; type: cell-based
[34] = system: OVCAR-8; experiment: Cytotoxicity against human OVCAR8 cells; type: cell-based
[35] = system: MCF7; experiment: Cytotoxicity against human MCF7 cells; type: cell-based
[36] = Cytotoxicity against human Hs 578T cells; type: cell-based
[37] = system: UACC-62; experiment: Cytotoxicity against human UACC62 cells; type: cell-based; in short: as §4
[38] = system: IGROV-1; experiment: Cytotoxicity against human IGROV1 cells; type: cell-based
[39] = molecular target: Histone deacetylase; experiment: Inhibition of HDAC in human HeLa cells using Ac-Arg-Gly-Lys(Ac)-AMC as fluorescent substrate after 20 mins by fluorescence assay; type: cell-based
[40] = system: HT-29; experiment: Cytotoxicity against human HT-29 cells; type: cell-based; in short: as §3
[41] = system: A498; experiment: Cytotoxicity against human A498 cells; type: cell-based
[42] = system: PC-3; experiment: Cytotoxicity against human PC3 cells; type: cell-based
[43] = system: HCT-116; experiment: Cytotoxicity against human HCT116 cells; type: cell-based; in short: as §3
[44] = system: ACHN; experiment: Antiproliferative activity against human ACHN cells by SRB assay; type: functional; in short: as §1
[45] = system: SK-MEL-28; experiment: Cytotoxicity against human SK-MEL-28 cells; type: cell-based
[46] = system: LOX IMVI; experiment: Cytotoxicity against human LOXIMVI cells; type: cell-based
[47] = system: SF-268; experiment: Cytotoxicity against human SF268 cells; type: cell-based; in short: as §3
[48] = system: SW-620; experiment: Antiproliferative activity against human SW620 cells by SRB assay; type: functional; in short: as §2
[49] = system: MDA-MB-231; experiment: Antiproliferative activity against human MDA-MB-231 cells by SRB assay; type: functional; in short: as §1
[50] = system: MOLT-4; experiment: Antiproliferative activity against human MOLT4 cells by SRB assay; type: functional; in short: as §1
[51] = system: HCC 2998; experiment: Cytotoxicity against human HCC2998 cells; type: cell-based; in short: as §3
[52] = system: HCC 2998; experiment: Antiproliferative activity against human HCC2998 cells by SRB assay; type: functional; in short: as §1
[53] = system: NCI/ADR-RES; experiment: Cytotoxicity against human NCI/ADR-RES cells; type: cell-based; in short: as §3
[54] = system: M14; experiment: Cytotoxicity against human M14 cells; type: cell-based
[55] = system: NCI/ADR-RES; experiment: Antiproliferative activity against human NCI/ADR-RES cells by SRB assay; type: functional; in short: as §1
[56] = system: MDA-MB-468; experiment: Antiproliferative activity against human MDA-MB-468 cells by SRB assay; type: functional; in short: as §1

CC(C)C(/C=C/c1ccccc1)n1cc(/C=C/C(=O)NO)nn1 (stereo unspecified)
GI50 [1]: 1590 nM
GI50 [2]: 317 nM
GI50 [3]: 1320 nM
LC50 [4]: 40.1 µM
GI50 [5]: 1510 nM
GI50 [6]: 1480 nM
GI50 [7]: 3120 nM
GI50 [8]: 730 nM
LC50 [9]: 68.4 µM
GI50 [10]: 1240 nM
LC50 [11]: > 100 µM
GI50 [12]: 1860 nM
GI50 [13]: 1530 nM
LC50 [14]: 27.8 µM
GI50 [15]: 705 nM
GI50 [16]: 2900 nM
GI50 [17]: 1810 nM
LC50 [18]: 22.1 µM
GI50 [19]: 1180 nM
LC50 [20]: 23.4 µM
LC50 [21]: > 100 µM
LC50 [22]: 6.74 µM
LC50 [23]: > 100 µM
GI50 [24]: 3280 nM
LC50 [25]: 66.6 µM
LC50 [26]: 71.1 µM
GI50 [27]: 582 nM
GI50 [28]: 1470 nM
LC50 [29]: 9.53 µM
GI50 [30]: 728 nM
GI50 [31]: 1130 nM
GI50 [32]: 311 nM
LC50 [33]: 5.17 µM
LC50 [34]: > 100 µM
LC50 [35]: > 100 µM
LC50 [36]: > 100 µM
LC50 [37]: 6.61 µM
LC50 [38]: 31.6 µM
IC50 [39]: 22 nM
LC50 [40]: > 100 µM
LC50 [41]: 8.63 µM
LC50 [42]: 46.5 µM
LC50 [43]: 3.85 µM
GI50 [44]: 1210 nM
LC50 [45]: 44.9 µM
LC50 [46]: 5.47 µM
LC50 [47]: 29.7 µM
GI50 [48]: 649 nM
GI50 [49]: 1970 nM
GI50 [50]: 427 nM

O=C(/C=C/c1cn(C(/C=C/c2ccccc2)Cc2ccccc2)nn1)NO (stereo unspecified)
GI50 [1]: 1300 nM
GI50 [2]: 743 nM
GI50 [3]: 1210 nM
LC50 [4]: 46.8 µM
GI50 [5]: 1160 nM
GI50 [6]: 650 nM
GI50 [7]: 1680 nM
GI50 [8]: 879 nM
LC50 [51]: 6.12 µM
LC50 [9]: 28.6 µM
GI50 [10]: 1440 nM
GI50 [52]: 1240 nM
LC50 [11]: 12.9 µM
GI50 [12]: 2340 nM
GI50 [13]: 1160 nM
LC50 [14]: 13.3 µM
GI50 [15]: 1050 nM
GI50 [16]: 1590 nM
GI50 [17]: 1460 nM
LC50 [18]: 11.6 µM
GI50 [19]: 521 nM
LC50 [20]: 18.3 µM
LC50 [21]: 74.5 µM
LC50 [22]: 6.45 µM
LC50 [23]: > 100 µM
GI50 [24]: 1620 nM
LC50 [25]: 18.8 µM
LC50 [26]: 13.7 µM
LC50 [53]: > 100 µM
GI50 [27]: 386 nM
GI50 [28]: 291 nM
LC50 [29]: 34.2 µM
GI50 [30]: 670 nM
LC50 [54]: 16.5 µM
GI50 [31]: 948 nM
GI50 [32]: 305 nM
LC50 [33]: 5.3 µM
LC50 [34]: > 100 µM
LC50 [35]: 93.2 µM
LC50 [36]: 74.6 µM
LC50 [37]: 6.34 µM
LC50 [38]: 8.18 µM
IC50 [39]: 77 nM
GI50 [55]: 342 nM
LC50 [40]: > 100 µM
LC50 [41]: 5.46 µM
LC50 [42]: > 100 µM
LC50 [43]: 5.97 µM
GI50 [44]: 1230 nM
LC50 [45]: 9.4 µM
LC50 [46]: 4.62 µM
GI50 [56]: 1520 nM
LC50 [47]: 9.17 µM
GI50 [48]: 892 nM
GI50 [49]: 2210 nM
GI50 [50]: 493 nM

Reference: ChEMBL document CHEMBL1806473, “Structure-based optimization of click-based histone deacetylase inhibitors” (Eur J Med Chem, 2011)
